We go through six compounds from ChEMBL document CHEMBL4373711, “Development of 3,5-Dinitrophenyl-Containing 1,2,4-Triazoles and Their Trifluoromethyl Analogues as Highly Efficient Antitubercular Agents Inhibiting Decaprenylphosphoryl-β-d-ribofuranose 2'-Oxidase” (J Med Chem, 2019).

The MIC99 is an inhibitory concentration at the 99% level, which refers to growth in some studies and to a panel of isolates in others. Low readings indicate greater potency, high ones weaker potency. Usually pIC50 stands for −log10 of the IC50, conventionally taken in molar units.

pIC50: −log10 of the molar value. Converted amounts (≈) assume the structure as drawn. The source made the active and inactive calls. No cut-off for these calls is given here.

Series [1] deals with Mycobacterium kansasii. Nature of the series: Antimycobacterial activity against Mycobacterium kansasii 6509/96 after 7 days. The series is classed as functional. The note with it: 6509/96, 168 h. Put shortly: (§1)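 Microdilution in Šula's semisynthetic medium; compounds in DMSO at 32–0.03 µM. Inoculum from 1.0 McFarland suspension diluted 10-4. […] Isoniazid and rifampicin as reference drugs.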

Series [2] deals with Mycobacterium kansasii. Nature of the series: Antimycobacterial activity against Mycobacterium kansasii 6509/96 after 14 days. It is filed as functional. The settings on record: 6509/96, 336 h. Put shortly:
as §1

In series [3] the test system is Mycobacterium kansasii. The series can be described thus: Antimycobacterial activity against Mycobacterium kansasii 6509/96 after 21 days. The series is classed as functional. The settings on record: 6509/96, 504 h. The gist of the method:
as §1

In a further series the test system is Aspergillus flavus. The series can be described thus: Antifungal activity against Aspergillus flavus CCM 8363 at highest concentration measured after 24 to 48 hrs by alamar blue dye based broth microdilution assay. The series is classed as functional, organism-based.
The test system of the next series is HepG2. Nature of the series: Cytotoxicity against human HepG2 cells assessed as reduction in cell viability after 48 hrs by CellTiter 96 aqueous one solution assay. It is filed as cell-based. The settings on record: HepG2, 48 h.
Series [4] is described as follows: Cytotoxicity against human HepG2 cells assessed as cell viability at 30 uM after 48 hrs by CellTiter 96 aqueous one solution assay relative to control. The series is classed as cell-based. The settings on record: read-out: Activity. The gist of the method:
(§2)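 HepG2 (DMEM, 10% FBS, 1 mM pyruvate) or A431 (DMEM, 10% FBS) seeded 10,000 cells/well, 24 h at 37 °C, 5% CO2, then 30 µM compound for 48 h. MTS reagent 60 min, absorbance 490 nm, background subtracted; 0.1% DMSO vehicle = 100%, 10% SDS = 0% viability.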

The subject of the next series is A-431. Nature of the series: Cytotoxicity against human A431 cells assessed as reduction in cell viability after 48 hrs by CellTiter 96 aqueous one solution assay. It is filed as cell-based. The settings on record: A-431, 48 h.
Series [5] can be described thus: Cytotoxicity against human A431 cells assessed as cell viability at 30 uM after 48 hrs by CellTiter 96 aqueous one solution assay relative to control. The series is classed as cell-based, A-431. The settings on record: read-out: Activity. The gist of the method:
as §2

Series [6] addresses T1, Decaprenylphosphoryl-beta-D-ribose oxidase (Mycobacterium smegmatis (strain ATCC 700084 / mc(2)155)) (UniProt A0R607).
T1 sequence (whole entry): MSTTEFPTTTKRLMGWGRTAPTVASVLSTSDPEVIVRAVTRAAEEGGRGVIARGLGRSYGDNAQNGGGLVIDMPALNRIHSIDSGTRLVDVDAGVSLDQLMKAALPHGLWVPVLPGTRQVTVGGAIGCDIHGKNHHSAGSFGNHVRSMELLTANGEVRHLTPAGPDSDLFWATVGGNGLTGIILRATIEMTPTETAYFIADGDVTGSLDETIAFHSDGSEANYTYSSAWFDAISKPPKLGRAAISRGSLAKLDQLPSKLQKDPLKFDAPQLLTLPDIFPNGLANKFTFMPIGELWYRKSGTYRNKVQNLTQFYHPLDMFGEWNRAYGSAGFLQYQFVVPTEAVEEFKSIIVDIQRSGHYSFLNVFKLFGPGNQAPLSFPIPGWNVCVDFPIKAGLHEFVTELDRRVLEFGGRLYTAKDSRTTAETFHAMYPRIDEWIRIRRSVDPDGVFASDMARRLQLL
Nature of the series: Inhibition of DprE1 in Mycolicibacterium smegmatis MC2 155 lysate assessed as reduction in epimerization of P[14C]RPP to DP[14C]A at 700 uM measured after 1.5 hrs in presence of NADH by TLC-based autoradiography. The series is classed as subcellular. The gist of the method: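 Cell-free DPA synthesis used a membrane/cell-envelope fraction (430 µg), spun at 100 000 × g, from sonicated M. smegmatis mc2155. The fraction was incubated 1.5 h with 15,000 dpm P[14C]RPP and NADH. BTZ was used at 70 µM and test compounds at 700 µM final, both added from DMSO stocks. Lipids were extracted, 25% was resolved by TLC, and autoradiography ran 8 days at -80 °C.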

Series [7] concerns the target T2, Decaprenylphosphoryl-beta-D-ribose oxidase (Mycobacterium tuberculosis (strain ATCC 25618 / H37Rv)) (UniProt P9WJF1).
T2 sequence (whole entry): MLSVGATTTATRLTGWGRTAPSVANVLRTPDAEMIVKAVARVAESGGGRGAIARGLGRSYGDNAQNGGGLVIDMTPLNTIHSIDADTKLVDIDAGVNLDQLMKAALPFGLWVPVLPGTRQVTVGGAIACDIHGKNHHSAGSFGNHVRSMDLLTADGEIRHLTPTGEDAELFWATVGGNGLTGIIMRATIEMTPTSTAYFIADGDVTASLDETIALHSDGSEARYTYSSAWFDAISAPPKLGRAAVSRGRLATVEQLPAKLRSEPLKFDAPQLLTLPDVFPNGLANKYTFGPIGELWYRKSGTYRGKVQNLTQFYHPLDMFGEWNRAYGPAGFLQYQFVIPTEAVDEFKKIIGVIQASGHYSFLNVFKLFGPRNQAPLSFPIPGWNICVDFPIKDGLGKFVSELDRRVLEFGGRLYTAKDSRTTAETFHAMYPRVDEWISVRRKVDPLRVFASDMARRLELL
The series can be described thus: Inhibition of DprE1 in Mycobacterium tuberculosis H37Rv assessed as accumulation of trehalose dimycolates at 100 times MIC measured after 24 hrs in presence of [14C]-acetate by TLC-based autoradiography. The gist of the method:
(§3)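 M. tuberculosis H37Rv cultures were exposed to compound at final 10× or 100× MIC, or to DMSO, together with [14C]-acetate at 1 µCi/ml final. After 24 h, lipids were extracted in CHCl3/CH3OH (2:1) for 2 h at 65 °C and given two Folch washes. Extracts were run on TLC in CHCl3/CH3OH/H2O (20:4:0.5), then autoradiographed for 7 days at -80 °C.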

Series [8] deals with T2, Decaprenylphosphoryl-beta-D-ribose oxidase (Mycobacterium tuberculosis (strain ATCC 25618 / H37Rv)). Nature of the series: Inhibition of DprE1 in Mycobacterium tuberculosis H37Rv assessed as accumulation of trehalose monomycolates at 100 times MIC measured after 24 hrs in presence of [14C]-acetate by TLC-based autoradiography. Put shortly:
as §3

Series [9] can be described thus: Selectivity index, ratio of IC50 for human HepG2 cells to MIC>99 for antimycobacterial activity against Mycobacterium tuberculosis H37Rv CNCTC My 331/88 after 14 days. It is filed as toxicity. The note with it: read-out: Selectivity Index. Put shortly:
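SI from HepG2 IC50 and M. tuberculosis MIC. HepG2 cells: DMEM + 10% FBS + 1 mM pyruvate, 10,000/well, 48 h treatment, 0.1% DMSO and 10% SDS controls, MTS absorbance at 490 nm.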

A short description of series [10]: Selectivity index, ratio of IC50 for human HepG2 cells to MIC>99 for antimycobacterial activity against Mycobacterium kansasii CNCTC My 235/80 after 7 days. The series is classed as toxicity. The settings on record: read-out: Selectivity Index.
Series [11] is described as follows: Selectivity index, ratio of IC50 for human HepG2 cells to MIC>99 for antimycobacterial activity against Mycobacterium kansasii 6509/96 after 7 days. The series is classed as toxicity. The note with it: read-out: Selectivity Index.
Series [12] is described as follows: Selectivity index, ratio of IC50 for human A431 cells to MIC>99 for antimycobacterial activity against Mycobacterium avium CNCTC My 330/88 after 14 days. The series is classed as toxicity. The settings on record: read-out: Selectivity Index.
Series [13] is described as follows: Selectivity index, ratio of IC50 for human A431 cells to MIC>99 for antimycobacterial activity against Mycobacterium avium CNCTC My 330/88 after 21 days. It is filed as toxicity. The note with it: read-out: Selectivity Index.
Series [14] is described as follows: Selectivity index, ratio of IC50 for human A431 cells to MIC>99 for antimycobacterial activity against Mycobacterium kansasii CNCTC My 235/80 after 7 days. The note with it: read-out: Selectivity Index. The series is classed as toxicity.

Consider `COc1ccc(CSc2nnc(-c3cc([N+](=O)[O-])cc([N+](=O)[O-])c3)n2Cc2ccccc2)cc1`, for which the MIC99 in the series with Mycobacterium kansasii [1], against Mycobacterium kansasii [2] and against Mycobacterium kansasii [3] was 0.03 µM (≈ 0.0143 µg/mL) in each case. Further, the result with Aspergillus flavus was inactive. Besides, the pIC50 in the series on HepG2 and in the series with A-431 was less than 4.52 throughout. Also, the viability at 48 h, 30 µM in [4] worked out at 104%; in series [5] it was 92%. In series [6], the “DprE1 inhibition (active/not active)” value was “Active”. The inhibition entry in series [7] and in series [8] was “Active” each time.

Regarding `O=[N+]([O-])c1cc(-c2nnc(SCc3ccccc3)n2Cc2ccccc2)cc(C(F)(F)F)c1`, the MIC99 against Mycobacterium kansasii [1], in the series with Mycobacterium kansasii [2] and against Mycobacterium kansasii [3] was 0.03 µM (≈ 0.0141 µg/mL) in each case. Also, in the series on Aspergillus flavus, the result was inactive. For the same compound, the pIC50 is 4.67 in the series on HepG2 and 5.00 in the series with A-431. In addition, the viability at 48 h, 30 µM in [4] came to 18%; in [5], 37%. Further, the selectivity ratio at 336 h in series [9] and in series [12] was more than 100 in each case. In addition, the selectivity ratio at 168 h in series [10], in series [11] and in series [14] was more than 100 in each case. In addition, the selectivity ratio at 504 h in series [13] was more than 100. Further, in series [6], the “DprE1 inhibition (active/not active)” value is “Active”.

Consider `COc1ccc(CSc2nnc(-c3cc([N+](=O)[O-])cc(C(F)(F)F)c3)n2Cc2ccccc2)cc1`, for which the MIC99 against Mycobacterium kansasii [1] worked out at 0.5 µM (≈ 0.25 µg/mL); against Mycobacterium kansasii [2], 1 µM (≈ 0.501 µg/mL); in the series with Mycobacterium kansasii [3] it was 1 µM (≈ 0.501 µg/mL). The result with Aspergillus flavus was inactive. Moreover, the negative logarithm of the IC50 (pIC50) with HepG2 and with A-431 was less than 4.52 in each case. Also, the figures for the viability at 48 h, 30 µM in series [4] and in series [5] were 86% and 74%, respectively. For the same compound, in [6], the “DprE1 inhibition (active/not active)” value is “Active”.

As to `O=[N+]([O-])c1cc(-c2nnc(SCc3ccccc3)n2Cc2ccccc2)cc([N+](=O)[O-])c1`, the MIC99 in the series with Mycobacterium kansasii [1], in the series on Mycobacterium kansasii [2] and in the series on Mycobacterium kansasii [3] was 0.03 µM (≈ 0.0134 µg/mL) each time. Besides, in the series with Aspergillus flavus, the outcome was inactive. Further, the pIC50 with HepG2 and in the series with A-431 was less than 4.52 each time. The viability at 48 h, 30 µM in series [4] amounted to 106%; in series [5], 111%. Also, the “DprE1 inhibition (active/not active)” value in series [6] is “Active”. Further, the inhibition entry in [7] and in [8] was “Active” each time.

For the compound `CCCCCCn1c(SCc2cc([N+](=O)[O-])cc([N+](=O)[O-])c2)nnc1-c1ccccc1`, the MIC99 against Mycobacterium kansasii [1] was found to be 1 µM (≈ 0.442 µg/mL); with Mycobacterium kansasii [2], 2 µM (≈ 0.883 µg/mL); with Mycobacterium kansasii [3], 2 µM (≈ 0.883 µg/mL). Also, the result in the series with Aspergillus flavus was inactive. Also, the “DprE1 inhibition (active/not active)” value in series [6] is “inactive”. For the same compound, the inhibition result in [7] and in series [8] was “inactive” throughout.

For the compound `COc1ccc(Cn2c(SCc3cc([N+](=O)[O-])cc([N+](=O)[O-])c3)nnc2-c2ccccc2)cc1`, the outcome in the series with Aspergillus flavus was inactive. Further, the pIC50 with HepG2 and in the series with A-431 was less than 4.52 throughout. Also, the figures for the viability at 48 h, 30 µM in [4] and in [5] were 133% and 127%, respectively. Moreover, the “DprE1 inhibition (active/not active)” value in [6] is “inactive”. The inhibition entry in series [7] and in series [8] was “inactive” throughout.
